Calls of active or inactive are those of the source. No cut-off for these calls is given here.
Columns and labels:
[1] = system: PBMC; test: Cytotoxicity against PBMC (unknown origin); assay type: cell-based
[2] = (§1) Antiproliferative activity against lenalidomide-resistant human H929-R10-1 cells incubated for 5 days by CellTiter-Glo assay; assay type: functional; settings: 120 h
How it was run: (§2)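 H929 R10-1 cells kept in log phase at 37°C, 5% CO₂, and plated at 5000 cells/well. Compounds were added as 10-point duplicate curves starting at 10µM with 1:3 dilutions, in 0.1% DMSO, final volume 40µl. Plates were incubated for 5 days. Viability was read by CellTiter-Glo luminescence after 1 h at room temperature in the dark. IC50 is the mean of ≥3 separate determinations.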

[3] = molecular target: Protein cereblon/Zinc finger protein Aiolos (Homo sapiens, UniProt Q96SW2+Q9UKT9); test: Induction of CRBN-mediated pLOC-ePL-tagged aiolos (unknown origin) degradation in human DF15 cells assessed as minimum protein remaining incubated for 4 hrs by luminescence based beta-galactosidase enzyme fragmentation complementation assay; assay type: cell-based
[4] = molecular target: Protein cereblon/Eukaryotic peptide chain release factor GTP-binding subunit ERF3A (Homo sapiens, UniProt P15170+Q96SW2); test: Induction of CRBN-mediated pLOC-ePL-tagged GSPT1 (unknown origin) degradation in human DF15 cells assessed as minimum protein remaining incubated for 4 hrs by luminescence based beta-galactosidase enzyme fragmentation complementation assay; assay type: cell-based
[5] = molecular target: Protein cereblon/DNA damage-binding protein 1 (Homo sapiens, UniProt Q96SW2); test: Displacement of Cy5-conjugated CELMoD from N-terminal 6-His tagged CRBN (1 to 442 residues) (unknown origin)/DDB1 (1 to 1140 residues) (unknown origin) incubated for 10 mins by FRET assay; assay type: protein assay
[6] = molecular target: D(2) dopamine receptor (Homo sapiens, UniProt P14416); test: Inhibition of D2S (unknown origin) at 10 uM relative to control
[7] = molecular target: Adrenergic receptor alpha-1 (Homo sapiens) (UniProt P35348+P25100+P35368); test: Inhibition of adrenergic receptor alpha1 (unknown origin) at 10 uM relative to control; assay type: protein assay
[8] = Drug metabolism in assay cell medium assessed as compound racemization measured within 24 hrs; assay type: physicochemical
How it was run: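 Compound held in the same cell medium used for the H929 R10-1 antiproliferation assay; enantiomer levels followed by chiral monitoring over 24 h.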

[9] = species: Homo sapiens; test: Induction of apoptosis in lenalidomide-resistant human H929-R10-1 cells assessed as caspase3 induction at 1 uM measured over 150 hrs by live cell imaging analysis; assay type: functional
How it was run: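 Lenalidomide-refractory H929 R10-1 cells were treated at concentrations from 1 nM to 1 μM. Caspase-3 induction was quantified by live-cell imaging over 150 h.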

[10] = species: Homo sapiens; test: as §1; assay type: functional; how it was run: as §2
[11] = Solubility of the compound; assay type: physicochemical

SMILES | IC50 [2] [nM] | EC50 [3] [nM] | EC50 [4] [nM] | inhibition [6] [%] | inhibition [7] [%] | further results
O=C1CCC(N2Cc3c(OCc4ccc(CN5CCN(c6ccccc6F)CC5)cc4)cccc3C2=O)C(=O)N1 (configuration not stated) | 5 | 0.2 | > 10000 |  |  | Activity [1]: Non-Toxic
C[C@@]1(N2Cc3c(OCc4ccc(CN5CCN(c6ccc(F)cc6F)CC5)cc4)cccc3C2=O)CCC(=O)NC1=O | > 5000 | > 100 |  |  |  | IC50 [5]: 9620 nM
O=C1CCC(N2C(=O)c3cccc(OCc4ccc(CN5CCN(c6ccc(Cl)cc6Cl)CC5)cc4)c3C2=O)C(=O)N1 (configuration not stated) | 170 | 3.3 | > 10000 |  |  | IC50 [5]: 877 nM
O=C1CCC(N2Cc3c(OCc4ccc(CN5CCN(c6ccccc6)CC5)cc4)cccc3C2=O)C(=O)N1 (configuration not stated) | 2.1 | 0.1 | > 10000 |  |  | Activity [1]: Non-Toxic
O=C1CCC(N2Cc3c(OCc4ccc(CN5CCN(c6ccccn6)CC5)cc4)cccc3C2=O)C(=O)N1 (configuration not stated) | 4.6 | 0.4 |  | 98 | 99 | 
CC(C)C1CCN(Cc2ccc(COc3cccc4c3CN(C3CCC(=O)NC3=O)C4=O)cc2)CC1 (configuration not stated) | 1.4 | 0.1 |  | 94 | 63 | 
O=C1CC[C@@H](N2Cc3c(OCc4ccc(CN5CCN(c6ccc(F)cc6F)CC5)cc4)cccc3C2=O)C(=O)N1 | 4.3 | 0.5 |  |  |  | IC50 [5]: 1160 nM; Drug metabolism [8]: Metabolite_Detected
Nc1cccc2c1CN(C1CCC(=O)NC1=O)C2=O (configuration not stated) |  |  |  |  |  | Activity [9]: Active; Activity [10]: inactive
O=C1CCC(N2Cc3c(OCc4ccc(CN5CCN(c6cccc(F)c6)CC5)cc4)cccc3C2=O)C(=O)N1 (configuration not stated) | 3.7 | 0.1 | > 10000 |  |  | Activity [1]: Non-Toxic
O=C1CCC(N2Cc3c(OCc4ccc(CN5CCN(c6c(F)cccc6F)CC5)cc4)cccc3C2=O)C(=O)N1 (configuration not stated) | 4 | 0.3 | > 10000 |  |  | Activity [1]: Non-Toxic
Cc1ccc(NC(=O)NCc2ccc3c(c2)CN(C2CCC(=O)NC2=O)C3=O)cc1Cl (configuration not stated) |  |  |  |  |  | IC50 [1]: > 5000 nM; Activity [10]: Active
CC1(C)CCN(Cc2ccc(COc3cccc4c3CN(C3CCC(=O)NC3=O)C4=O)cc2)CC1 (configuration not stated) | 9.9 | 0.3 |  | 66 | 21.5 | 
CN1C(=O)CCC(N2Cc3c(OCc4ccc(CN5CCN(c6ccc(F)cc6F)CC5)cc4)cccc3C2=O)C1=O (configuration not stated) | 632 | > 10000 | > 10000 |  |  | IC50 [5]: 28000 nM
O=C1CCC(N2Cc3c(OCc4ccc(CN5CCN(c6ccc(F)cc6)CC5)cc4)cccc3C2=O)C(=O)N1 (configuration not stated) | 2.8 | 0.1 | > 10000 | 94.7 | 100 | Activity [1]: Non-Toxic
O=C1CCC(N2Cc3c(NCc4ccc(CN5CCN(c6ccc(F)cc6F)CC5)cc4)cccc3C2=O)C(=O)N1 (configuration not stated) | 26.3 | 1.5 | > 10000 |  |  | IC50 [5]: 194 nM
CC(C)N1CCN(Cc2ccc(COc3cccc4c3CN(C3CCC(=O)NC3=O)C4=O)cc2)CC1 (configuration not stated) | 35.1 | 0.3 |  |  |  | 
O=C1CCC(N2Cc3c(OCc4ccc(CN5CCN(c6ccc(Cl)cc6)CC5)cc4)cccc3C2=O)C(=O)N1 (configuration not stated) | 3.6 | 0.1 | > 10000 |  |  | Activity [1]: Non-Toxic
O=C1CCC(N2Cc3c(OCc4ccc(CN5CCN(c6ccc(Cl)cc6Cl)CC5)cc4)cccc3C2=O)C(=O)N1 (configuration not stated) | 9.2 | 0.2 | > 10000 |  |  | Activity [1]: Non-Toxic

SMILES | IC50 [2] [nM] | EC50 [3] [nM] | EC50 [4] [nM] | inhibition [6] [%] | inhibition [7] [%] | further results
C[C@]1(N2Cc3c(OCc4ccc(CN5CCN(c6ccc(F)cc6F)CC5)cc4)cccc3C2=O)CCC(=O)NC1=O | 496 | > 10 |  |  |  | IC50 [5]: > 10000 nM
O=C1CCC(N2Cc3c(OCc4ccc(CN5CCC(F)(F)CC5)cc4)cccc3C2=O)C(=O)N1 (configuration not stated) | 20.5 | 0.5 |  |  |  | 
N#Cc1cccnc1N1CCN(Cc2ccc(COc3cccc4c3CN(C3CCC(=O)NC3=O)C4=O)cc2)CC1 (configuration not stated) | 56 | 1 |  | 100 | 92.1 | 
O=C1CCC(N2Cc3c(OCc4ccc(CN5CCC(C(F)(F)F)CC5)cc4)cccc3C2=O)C(=O)N1 (configuration not stated) | 8.3 | 0.6 |  | 95.4 | 41.5 | 
NC(=O)c1ccc(N2CCN(Cc3ccc(COc4cccc5c4CN(C4CCC(=O)NC4=O)C5=O)cc3)CC2)cn1 (configuration not stated) | 3.5 | 0.4 |  | 32.9 | 25.2 | 
O=C1CCC(N2Cc3c(OCc4ccc(C(=O)N5CCN(c6ccc(Cl)cc6Cl)CC5)cc4)cccc3C2=O)C(=O)N1 (configuration not stated) | 3.3 | 0.1 |  | 5.6 | 74.1 | solubility [11]: < 7 µg/mL
COc1ccc(N2CCN(Cc3ccc(COc4cccc5c4CN(C4CCC(=O)NC4=O)C5=O)cc3)CC2)cc1 (configuration not stated) | 7.1 | 0.5 | > 10000 |  |  | Activity [1]: Non-Toxic
O=C1CCC(N2Cc3c(OCc4ccc(C(=O)N5CCN(c6ccc(F)cc6)CC5)cc4)cccc3C2=O)C(=O)N1 (configuration not stated) | 3.7 | 0.3 |  |  |  | solubility [11]: < 7 µg/mL
O=C1CCC(N2Cc3c(OCc4ccc(C(=O)N5CCN(c6ccc(Cl)cc6)CC5)cc4)cccc3C2=O)C(=O)N1 (configuration not stated) | 6.2 | 0.1 |  | 7.9 | 33.7 | solubility [11]: < 7 µg/mL
O=C1CCC(N2Cc3c(OCc4ccc(C(=O)N5CCN(c6ccc(F)cc6F)CC5)cc4)cccc3C2=O)C(=O)N1 (configuration not stated) | 4.9 | 0.1 |  | 0.4 | 70.3 | solubility [11]: < 7 µg/mL
O=C1CCC(N2Cc3c(OCc4ccc(CN5CCN(c6ccc(F)cn6)CC5)cc4)cccc3C2=O)C(=O)N1 (configuration not stated) | 7.4 | 0.7 |  | 90.8 | 97.7 | 
O=C1CCC(N2Cc3c(OCc4ccccc4)cccc3C2=O)C(=O)N1 (configuration not stated) | > 10000 | 7.5 |  |  |  | 
O=C1CCC(N2Cc3c(OCc4ccc(CN5CCN(c6ccc(Cl)cc6Cl)CC5=O)cc4)cccc3C2=O)C(=O)N1 (configuration not stated) | 6.7 | 0.6 |  |  |  | solubility [11]: < 7 µg/mL
O=C1CCC(N2C(=O)c3cccc(OCc4ccc(CN5CCN(c6ccc(F)cc6F)CC5)cc4)c3C2=O)C(=O)N1 (configuration not stated) | 159 | 2.4 | > 10000 |  |  | IC50 [5]: 502 nM
O=C1CC[C@H](N2Cc3c(OCc4ccc(CN5CCN(c6ccc(F)cc6F)CC5)cc4)cccc3C2=O)C(=O)N1 | 3.8 | 0.1 |  |  |  | IC50 [5]: 37 nM
O=C1CCC(N2C(=O)c3cccc(OCc4ccc(CN5CCN(c6ccc(F)cc6)CC5)cc4)c3C2=O)C(=O)N1 (configuration not stated) | 146 | 2.1 | > 10000 |  |  | IC50 [5]: 322 nM
CN1CCN(Cc2ccc(COc3cccc4c3CN(C3CCC(=O)NC3=O)C4=O)cc2)CC1 (configuration not stated) | 510 | 3 |  |  |  | 
CC1CCN(Cc2ccc(COc3cccc4c3CN(C3CCC(=O)NC3=O)C4=O)cc2)CC1 (configuration not stated) | 35.1 | 1 |  | 78.4 | 40.4 | 

Reference: ChEMBL document CHEMBL4627320, “Discovery of CRBN E3 Ligase Modulator CC-92480 for the Treatment of Relapsed and Refractory Multiple Myeloma” (J Med Chem, 2020)
